Rows were chosen to be rich in hits. Some 2.4% of all compounds tested hit in one or more screens of this group.
LGR2 antag – inhibitors of bursicon-induced Drosophila LGR2 receptor cAMP signaling; HEK293 LGR2, CRE-luciferase, bursicon-stimulated, 4 h; inhibition, % at 9.99 µM; 380,000 tested, 0.35% active; AID 720647;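 active means drop in luminescence signal, shown as inhibition above about 50% in the replicate tests, limit read from the data, passing the limit was not always enough; inconclusive means probably only some replicates passing the limit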;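 further: agonist challenge used bursicon conditioned medium at about half maximal strength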
EWS-Fli inh – inhibitors of EWS/Fli oncoprotein transcriptional activity | A673 NR0B1-luciferase reporter, viability-normalised | 350,000 tested, 0.67% active | AID 651661 | inhibition, % at 12.6 µM;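 active means mean inhibition of at least 50% after viability correction, with every replicate also passing that limit; inconclusive means mean reaches 50% but only one of two replicates passes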;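 further: firefly luciferase signal divided by Alamar Blue viability fluorescence both relative to DMSO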
rRNA inh HTS – inhibitors of bacterial rRNA selective over humanized ribosomes. E. coli WT GFP vs humanized-ribosome RFP mutants, fluorescence, 24 h; active compounds read low; DMSO median 0, no signal -100. GFP signal change (wild-type ribosome), % (concentration not given with the values). 350,000 tested, 1.6% active. AID 720706;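 active means significant combined selectivity score with lowered wild-type GFP, culture density cut under 30%, mutant RFP and density less affected; inactive means any of these conditions unmet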
E-sel inducer – induces E-selectin expression in human endothelial cells | HUVEC E-selectin immunofluorescence imaging; normalized: neutral wells 0, TNF-alpha wells 100 | AID 686992 | activation, % at 7.58 µM | P16581 | 260,000 tested, 0.37% active;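 active means mean E-selectin-positive cell signal at least 10% of the positive control, reached in at least 60% of replicates, without over 20% cell loss; inconclusive means no rule given, readout overlaps actives, possibly toxicity-flagged; inactive means the rest, including those meeting only one limit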
Target sequence (P16581 whole entry, looked up): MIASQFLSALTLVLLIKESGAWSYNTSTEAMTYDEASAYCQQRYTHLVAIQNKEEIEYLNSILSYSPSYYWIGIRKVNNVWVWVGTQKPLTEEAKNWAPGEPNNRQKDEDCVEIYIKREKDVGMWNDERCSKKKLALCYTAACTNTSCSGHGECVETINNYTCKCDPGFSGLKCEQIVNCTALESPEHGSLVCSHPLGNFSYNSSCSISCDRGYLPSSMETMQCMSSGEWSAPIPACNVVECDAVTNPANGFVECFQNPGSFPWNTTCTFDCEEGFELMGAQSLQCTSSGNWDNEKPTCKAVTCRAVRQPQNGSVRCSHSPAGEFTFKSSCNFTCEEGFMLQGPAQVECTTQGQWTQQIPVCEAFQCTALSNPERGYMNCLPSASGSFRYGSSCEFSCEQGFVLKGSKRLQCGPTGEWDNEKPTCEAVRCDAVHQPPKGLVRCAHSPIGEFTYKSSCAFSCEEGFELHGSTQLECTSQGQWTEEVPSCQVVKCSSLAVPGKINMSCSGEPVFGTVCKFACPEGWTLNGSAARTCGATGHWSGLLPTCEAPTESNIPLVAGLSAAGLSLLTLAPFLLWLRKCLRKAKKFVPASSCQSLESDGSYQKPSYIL
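Test system – human umbilical vein endothelial cells (HUVEC), E-selectin induction · Input – 3,000 HUVEC seeded per well · Buffer or medium – EGM-2, gelatin · Compound dosing – single-point compound dose · Detection – immunofluorescence imaging · Measure – percent E-selectin-positive cells · Controls – TNF-alpha high, DMSO low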
Starred values were filed as active, the others as inactive; ? = inconclusive; · = no result given.

SMILES	LGR2 antag	EWS-Fli inh	rRNA inh HTS	E-sel inducer
O=C(ON=C1CCN(S(=O)(=O)c2ccccc2)CC1)c1ccc(F)cc1	·	·	·	-1
CO[C@@H]1CN(C)C(=O)c2cc(NS(=O)(=O)c3ccc(C)cc3)ccc2OC[C@@H](C)N(C)C[C@@H]1C	-7	-1	2	0
Nc1ccc(Nc2ccccc2N)cc1	-7	·	·	·
O=C(c1ccccc1)N1N=C(c2cccs2)CC1c1ccccc1O (stereo not given)	8	12	-21	·
CCOc1ccccc1CNC(=O)C1CCN(c2nnc(C)c3c(C)n(-c4ccc(C)cc4)nc23)CC1	16	59*	-3	0
O=C(N/N=C/c1ccncc1)c1ccc(COc2cccc3cccnc23)cc1	-1	-1	-28*	·
CCCN1C(=O)/C(=C/c2ccc3c(c2)OCO3)NC1=S	-5	-5	-24*	0
Cc1ccc(C(=O)O/N=C(\N)c2ccccc2)c(Cl)c1	97*	75*	24	·
COc1ccc(OC)c(CN2C(=O)c3ccccc3C2c2nnnn2-c2ccc3c(c2)OCCO3)c1 (stereo not given)	-10	52*	-17	-4
COc1ccc(CCNC(=O)c2ccc3c(c2)OCCO3)cc1	·	-31	·	1
COc1cc(C2CC(=O)N(c3ccc(C)cc3)C(=O)C2)cc(OC)c1OC	-10	53*	16	·
CCOc1ccc(S(=O)(=O)NCc2ccccn2)cc1NC(=O)c1ccccc1	-7	58*	-6	·
CCS(=O)(=O)N1CCC2(CC1)CN(C(=O)Nc1cccc(F)c1)[C@@H](CO)c1c2c2ccc(OC)cc2n1C	12	7	-2	0
N/C(=N\OC(=O)c1ccc(Cl)cc1[N+](=O)[O-])c1cccnc1	-83	-69	-22*	2
CCCC#Cc1ccc([C@@H]2[C@H]3CN(C(=O)Nc4ccc(F)cc4)CC(=O)N3[C@H]2CO)cc1	19	·	-43	1
Cc1ccc(CNC(=O)CN2C(=O)NC(C)(c3cccc(Br)c3)C2=O)cc1 (stereo not given)	16	2	-29*	0
COc1cc(C(=O)NCC(=O)N2CCN(S(=O)(=O)c3cc(C)ccc3C)CC2)cc(OC)c1OC	16	54*	-12	25
CCN1CC(=O)N2[C@@H](CO)[C@H](c3ccc(-c4cccnc4)cc3)[C@@H]2C1	5	0	4	0
CS(=O)(=O)Nc1cccc(NC(=O)C2Cc3c(-c4cccc(F)c4)ccnc3O2)c1 (stereo not given)	1	64*	3	1
C/C(=N\Nc1nc(C)cc(C)n1)c1ccc(N2CCOCC2)cc1	3	6	6	2
Cc1cc2cc(CNC(=O)Nc3cccc(Cl)c3)ccc2n1C	19	-10	-6	33*
CC(=O)c1cccc(NC(=O)CCC(=O)c2ccc(F)cc2)c1	-8	-6	-3	·
Cc1c(C(=O)N2CCN(c3ccccc3)CC2)oc2c1C(=O)CC(C)(C)C2	8	-3	-23*	·
Cn1c(SCC(=O)CC(=O)Nc2ccccc2)nnc1-c1ccc(O)cc1	-37	0	-18*	·
CC(C)NC(=O)Nc1cccc2c1O[C@H](CN(C)Cc1ccc(Cl)c(Cl)c1)[C@H](C)CN([C@@H](C)CO)C2=O	0	·	-6	30*
SMILES	LGR2 antag	EWS-Fli inh	rRNA inh HTS	E-sel inducer
COc1ccc(S(=O)(=O)N(C)C[C@@H]2Oc3c(NC(=O)c4ccncc4)cccc3C(=O)N([C@H](C)CO)C[C@@H]2C)cc1	1	4	-2	-3
O=C(O)[C@H]1[C@H](CO)[C@H]2Cn3c(ccc(C4=CCCCC4)c3=O)[C@H]2N1C(=O)Cc1cccnc1	-4	-2	1	0
COc1ccc(CCN2C(=O)c3ccccc3C2c2nnnn2-c2ccc3c(c2)OCCO3)cc1OC (stereo not given)	-9	9	-7	1
CNC[C@@H]1Oc2ccc(NC(=O)CCC(F)(F)F)cc2C(=O)N([C@@H](C)CO)C[C@H]1C	-21	10	-3	0
COc1cccc(/C=C/C(=O)Nc2ccc3nc4n(c(=O)c3c2)CCCC4)c1OC	13	5	-23*	·
Cc1nc2ccccc2c(=O)n1Cc1ccco1	3	-1	19	0
O=C1/C(=C/c2cccs2)SC(=S)N1NS(=O)(=O)c1ccccc1	12	-5	-27*	·
CC1=CN2C(=NC(=O)CC2(C)C(=O)N(CC(=O)NC2CCCC2)Cc2ccccc2)C=C1 (stereo not given)	23	2	9	0

High-throughput results from PubChem.
